# Experimental data collected from several papers.
# Each line is one published result; the experiments were not run side by side.
# Target: Adenosine receptor A3 (ADORA3, Homo sapiens, UniProt P0DMS8)
# Sequence (P0DMS8 1-318, as in one of the studies): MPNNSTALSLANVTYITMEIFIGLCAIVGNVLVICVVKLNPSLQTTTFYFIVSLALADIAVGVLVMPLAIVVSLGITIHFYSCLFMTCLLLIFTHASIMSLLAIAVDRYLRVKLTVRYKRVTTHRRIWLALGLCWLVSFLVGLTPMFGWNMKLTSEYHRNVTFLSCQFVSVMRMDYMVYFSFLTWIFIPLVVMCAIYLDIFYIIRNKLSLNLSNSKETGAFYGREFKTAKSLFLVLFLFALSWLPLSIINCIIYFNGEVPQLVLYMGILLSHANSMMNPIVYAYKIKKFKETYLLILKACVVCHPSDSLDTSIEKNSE
Compound,effect on,technique,setting,Ki [nM]
CCCCCN1CCCn2c1nc1c2c(=O)n(C)c(=O)n1C,ligand displacement,radioligand,cell membranes,> 10000
Nc1nc2c(cnn2CCc2ccccc2)c2nc(-c3ccco3)nn12,ligand displacement in cells,BRET,,158
CNC(=O)[C@@]12C[C@@H]1[C@@H](n1cnc3c(NCc4cn(-c5ccc(C(=O)NCCCF)cc5)nn4)nc(Cl)nc31)[C@H](O)[C@@H]2O,ligand displacement,radioligand,cell membranes,36.7
OC[C@@]12C[C@@H]1[C@@H](n1cnc3c(NC(C4CCCC4)C4CCCC4)nc(Cl)nc31)[C@H](O)[C@@H]2O,ligand displacement,radioligand,,4380
CCCCn1c(=O)c2[nH]c(C34CC5CC(CC3C5)C4)nc2n(CCCO)c1=O,ligand displacement,radioligand,cell membranes,> 1000
Nc1nc2ccc(Cl)cc2c2nc(-c3ccco3)nn12,ligand displacement in cells,BRET,,7.59
CNC(=O)[C@@]12C[C@@H]1[C@@H](n1cnc3c(NCc4cccc(Cl)c4)nc(C#Cc4cccc(C(=O)NCCOCCOCCOCCOCCOCCOCCC(=O)N5CCC(c6ccc(-c7cc(C(=O)O)cc8cc(-c9ccc(C(F)(F)F)cc9)ccc78)cc6)CC5)c4)nc31)[C@H](O)[C@@H]2O,ligand displacement in cells,radioligand,,3.6
CC(C)=CCNc1ncnc2c1ncn2[C@@H]1O[C@H](CO)[C@@H](O)[C@H]1O,ligand displacement,radioligand,cell membranes,159
O[C@@H]1[C@H](O)[C@@H]2C[C@@H]2[C@H]1n1cnc2c(NCc3cn(C45CC6CC(CC(C6)C4)C5)nn3)nc(Cl)nc21,ligand displacement,radioligand,cell membranes,2190
COCCOc1ccc(N2CCN(CCn3ncc4c3nc(N)n3nc(-c5ccco5)nc43)CC2)cc1,ligand displacement,radioligand,cell membranes,> 1000
NC1C(O)C(n2cnc3c(NCc4cccc(I)c4)ncnc32)C2CC12 (stereo not shown),ligand displacement,radioligand,cell membranes,5460
CCCN1CCCn2c1nc1c2c(=O)n(C)c(=O)n1C,ligand displacement,radioligand,cell membranes,> 10000
CNC(=O)[C@@]12C[C@@H]1[C@@H](n1cnc3c(NCc4cn(C56CC7CC(CC(C7)C5)C6)nn4)nc(Cl)nc31)[C@H](O)[C@@H]2O,ligand displacement,radioligand,cell membranes,38.1
CN1CCCn2c1nc1c2c(=O)n(C)c(=O)n1C,ligand displacement,radioligand,cell membranes,> 10000
O=C(NCCC(c1ccccc1)c1ccccc1)[C@H]1S[C@@H](n2cnc3c(NCc4cccc(I)c4)ncnc32)[C@H](O)[C@@H]1O,ligand displacement,radioligand,,116
CCNC(=O)C1OC(n2cnc3c(N)nc(NN=CC4CCC=CO4)nc32)C(O)C1O (stereo not shown),ligand displacement,radioligand,,16
